Assay results reported in publication PMC7263024 (General and comparative endocrinology, 2019).
Entries after “also recorded” stand apart in the source; their conditions may differ.

Experiments:
gMc3r/gMrap1 = assay: cAMP-reporter gene assay, gMc3r co-expressed with gMrap1; format: cell-based, spotted gar (Lepisosteus oculatus); conditions: Fig. 4A, vs gMc3r alone; for effect of gMrap1 co-expression on ligand sensitivity: p = 0.49 (hACTH(1–24)), p = 0.98 (NDP-MSH)
How it was run: (§1)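 CHO cells (F12K, 10% FBS, 37 °C, 5% CO2) nucleofected with 2 μg each of gar receptor cDNA, with or without gar Mrap1 or Mrap2, plus CRE-luciferase. After 48 h, stimulated 4 h at 37 °C in serum-free medium with hACTH(1–24) 10−13–10−6 M or NDP-MSH 10−12–10−6 M. Luminescence read after a 5 min luciferase reagent step. Medium-only background subtracted. EC50 from Michaelis-Menten fits; triplicates.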

gMc2r/gMrap2 = assay: cAMP-reporter gene assay, gMc2r co-expressed with gMrap2; format: cell-based, spotted gar (Lepisosteus oculatus); conditions: Fig. 2A, CHO cells, CRE-Luciferase, 4 h at 37 °C, 10^−13M to 10^−6M, n = 3
How it was run: as §1

gMc1r/gMrap2 = assay: cAMP-reporter gene assay, gMc1r co-expressed with gMrap2; format: cell-based, spotted gar (Lepisosteus oculatus); conditions: Fig. 3B, vs gMc1r alone; for effect of gMrap2 co-expression on Vmax value: hACTH(1–24) P = 0.43, NDP-MSH p = 0.42, T-test; for effect of gMrap2 co-expression on ligand sensitivity: p = 0.12 (hACTH(1–24)), p = 0.28 (NDP-MSH)
How it was run: as §1

gMc4r/gMrap1 = assay: cAMP-reporter gene assay, gMc4r co-expressed with gMrap1; format: cell-based, spotted gar (Lepisosteus oculatus); conditions: Fig. 5A, vs gMc4r alone; for effect of gMrap1 co-expression on ligand sensitivity: p = 0.49 (hACTH(1–24)), p = 0.98 (NDP-MSH)
How it was run: as §1

gMc5r/gMrap2 = assay: cAMP-reporter gene assay, gMc5r co-expressed with gMrap2; format: cell-based, spotted gar (Lepisosteus oculatus); conditions: Fig. 6A, 6B, vs gMc5r alone; for effect of gMrap2 co-expression on Vmax: hACTH(1–24) p = 0.001, NDP-MSH p = 0.007, T-test; for effect of gMrap2 co-expression on ligand sensitivity: hACTH(1–24) p = 0.5
How it was run: as §1

gMc1r/gMrap1 = assay: cAMP-reporter gene assay, gMc1r co-expressed with gMrap1; format: cell-based, spotted gar (Lepisosteus oculatus); conditions: Fig. 3A, vs gMc1r alone; for effect of gMrap1 co-expression on Vmax value: hACTH(1–24) p < 0.001, NDP-MSH p = 0.02, T-test; for effect of gMrap1 co-expression on ligand sensitivity: p = 0.90 (hACTH(1–24)), p = 0.92 (NDP-MSH)
How it was run: as §1

gMc4r/gMrap2 = assay: cAMP-reporter gene assay, gMc4r co-expressed with gMrap2; format: cell-based, spotted gar (Lepisosteus oculatus); conditions: Fig. 5B; vs gMc4r alone; p < 0.001 (both ligands); T-test
gMc2r = assay: cAMP-reporter gene assay, gMc2r expressed alone; format: cell-based, spotted gar (Lepisosteus oculatus); conditions: Fig. 2A; CHO cells, CRE-Luciferase, 4 h at 37 °C, 10^−13M to 10^−6M; n = 3
How it was run: as §1

gMc5r/gMrap1 = assay: cAMP-reporter gene assay, gMc5r co-expressed with gMrap1; format: cell-based, spotted gar (Lepisosteus oculatus); conditions: Fig. 6A, 6B, vs gMc5r alone; for effect of gMrap1 co-expression on Vmax: hACTH(1–24) p = 0.44, NDP-MSH p = 0.01, T-test; for effect of gMrap1 co-expression on ligand sensitivity: hACTH(1–24) p = 0.5, NDP-MSH p = 0.64
How it was run: as §1

gMc2r/gMrap1 = assay: cAMP-reporter gene assay, gMc2r co-expressed with gMrap1; format: cell-based, spotted gar (Lepisosteus oculatus)
How it was run: as §1

gMc3r/gMrap2 = assay: cAMP-reporter gene assay, gMc3r co-expressed with gMrap2; format: cell-based, spotted gar (Lepisosteus oculatus); conditions: Fig. 4B, vs gMc3r alone; for effect of gMrap2 co-expression on Vmax value: hACTH(1–24) p – 0.99, NDP-MSH p > 0.001 (so in the source), T-test; for effect of gMrap2 co-expression on ligand sensitivity: p = 0.98 (both ligands)
gMc4r = assay: cAMP-reporter gene assay, gMc4r expressed alone; format: cell-based, spotted gar (Lepisosteus oculatus); conditions: p = 0.11
How it was run: as §1

[1] = tested on: Gallus gallus (chicken; c) Mc5r with cMrap1; conditions: ref Thomas et al., 2018; cited from earlier work
hMc2r = conditions: ref Metherell et al., 2005; Sebag and Hinkle, 2007; cited from earlier work
Mc2r and Mc5r orthologs = conditions: ref Thomas et al., 2018, Dores et al., Barney et al., 2019; cited from earlier work
zebrafish Mc4r = conditions: 2013, cited from earlier work
gMc1r = assay: cAMP-reporter gene assay, gMc1r expressed alone; format: cell-based, spotted gar (Lepisosteus oculatus); conditions: comparison of EC50 values, p < 0.001
hMc2r/mMrap1 = conditions: ref Liang et al., 2011; cited from earlier work
mouse Mc4r = conditions: activation by NDP-MSH; ref Asai et al., 2013; cited from earlier work
gMc5r = assay: cAMP-reporter gene assay, gMc5r expressed alone; format: cell-based, spotted gar (Lepisosteus oculatus); conditions: p = 0.07, T-test
gMc3r = assay: cAMP-reporter gene assay, gMc3r expressed alone; format: cell-based, spotted gar (Lepisosteus oculatus); conditions: p = 0.03

Substance | effect of gMrap1 co-expression on Vmax value (gMc3r/gMrap1) | effect of gMrap1 co-expression on ligand sensitivity (gMc3r/gMrap1) | effect of gMrap2 co-expression on Vmax value (gMc1r/gMrap2) | effect of gMrap2 co-expression on ligand sensitivity (gMc1r/gMrap2) | effect of gMrap1 co-expression on Vmax value (gMc4r/gMrap1) | effect of gMrap1 co-expression on ligand sensitivity (gMc4r/gMrap1) | effect of gMrap2 co-expression on Vmax (gMc5r/gMrap2) | effect of gMrap2 co-expression on ligand sensitivity (gMc5r/gMrap2) | effect of gMrap1 co-expression on Vmax value (gMc1r/gMrap1) | effect of gMrap1 co-expression on ligand sensitivity (gMc1r/gMrap1) | effect of gMrap2 co-expression on Vmax (gMc4r/gMrap2) | effect of gMrap1 co-expression on Vmax (gMc5r/gMrap1) | effect of gMrap1 co-expression on ligand sensitivity (gMc5r/gMrap1) | effect of gMrap2 co-expression on Vmax value (gMc3r/gMrap2) | effect of gMrap2 co-expression on ligand sensitivity (gMc3r/gMrap2) | efficacy of hACTH(1–24) compared with NDP-MSH (gMc4r) | further results
hACTH(1–24): Human (h) ACTH(1–24), purchased from Sigma-Aldrich; 96% primary sequence identity with gACTH(1–24) | no effect on the Vmax value | had no effect on sensitivity to stimulation | no effect on the Vmax value | no effect, in either a positive or negative manner, on the sensitivity of gMc1r | no effect on the Vmax value | had no effect on sensitivity to stimulation; also recorded: no statistical effect on the sensitivity of gMc4r | increase in the Vmax value | did not affect sensitivity; also recorded: no effect, either positive or negative, on the sensitivity of the receptor | decrease in the Vmax value | had no effect on sensitivity to stimulation | statistically higher than the Vmax for the dose response curve when gMc4r was expressed alone; also recorded: the amplitude of stimulation (Vmax) also increased for both ligands | no change in the Vmax value | had no effect on sensitivity to stimulation; also recorded: negligible shift in sensitivity; also recorded: no effect, either positive or negative, on the sensitivity of the receptor | no effect on the Vmax value | no effect either positive or negative on the sensitivity of gMc3r | can be activated with equal efficacy | effect of gMrap1 co-expression on ligand sensitivity (gMc3r/gMrap1; listed as hACTH (1–24)): no effect either positive or negative on sensitivity; activation of gMc2r co-expressed with gMrap2 (gMc2r/gMrap2): activation did not occur; also recorded: gMrap2 did not facilitate activation of gMc2r; activation of gMc2r co-expressed with gMrap2 (gMc2r/gMrap2; listed as hACTH (1–24)): there was no activation; activation of gMc2r expressed alone by hACTH(1–24) (gMc2r): activation of gMc2r did not occur when the receptor was expressed alone; also recorded: did not result in activation of the receptor; also recorded: no activation when expressed alone; activation of gMc2r co-expressed with gMrap1 by hACTH(1–24) (gMc2r/gMrap1; Fig. 2A, CHO cells, CRE-Luciferase, 4 h at 37 °C, n = 3): obligatory requirement for co-expression with gMrap1 in order for the receptor to be activated by hACTH(1–24); also recorded: activation of the receptor was recovered; concentration at which activation reached saturation (gMc2r/gMrap1; Fig. 2B, CHO cells, 4 h at 37 °C): 10^−9 M; effect of cMrap1 co-expression on sensitivity to stimulation [1]: significantly increased the sensitivity
ACTH | – | – | – | – | – | – | – | – | – | – | – | – | – | – | – | – | stimulation of hMc2r/Mrap1 by ACTH (hMc2r): in the correct configuration to be stimulated by ACTH; effect of Mrap1 co-expression on sensitivity to stimulation by ACTH (Mc2r and Mc5r orthologs): enhanced sensitivity to stimulation by ACTH; effect of Mrap2 co-expression on sensitivity for activation by ACTH (zebrafish Mc4r; ref Josep Agulleiro et al.): sensitivity for activation by ACTH increases as well
Nle^4, D-Phe^7-α-MSH [NDP-MSH] | no effect on the Vmax value | had no effect on sensitivity to stimulation | no effect on the Vmax value | no effect, in either a positive or negative manner, on the sensitivity of gMc1r | no effect on the Vmax value | had no effect on sensitivity to stimulation; also recorded: no statistical effect on the sensitivity of gMc4r | increase in Vmax | did not increase sensitivity; also recorded: no effect, either positive or negative, on the sensitivity of the receptor | decrease in the Vmax value | had no effect on sensitivity to stimulation; also recorded: no effect on the sensitivity of gMc1r | statistically higher than the Vmax for the dose response curve when gMc4r was expressed alone; also recorded: comparable in magnitude to the Vmax value for the gMc4r/gMrap2 cells stimulated hACTH(1–24); also recorded: the amplitude of stimulation (Vmax) also increased for both ligands | increase in Vmax | had no effect on sensitivity to stimulation; also recorded: no effect, either positive or negative, on the sensitivity of the receptor | decrease in the Vmax value | no effect either positive or negative on the sensitivity of gMc3r | can be activated with equal efficacy | sensitivity to NDP-MSH compared with hACTH(1–24) (gMc1r): much more sensitive to stimulation by NDP-MSH than to stimulation by hACTH(1–24); response to NDP-MSH (hMc2r/mMrap1): did not evoke a response; effect of Mrap2 co-expression on ligand sensitivity (mouse Mc4r): enhances ligand sensitivity of the receptor to activation by NDP-MSH; EC50 of NDP-MSH compared with hACTH (1–24) (gMc5r): not statistically different from stimulation with hACTH (1–24); activation of gMc2r/gMrap1 by NDP-MSH (gMc2r/gMrap1; Fig. 2B, CHO cells, 4 h at 37 °C, 10^−12M to 10^−6M, n = 3): low level of activation (only at 10^−7M and 10^−6M); also recorded: activation was observed, but only at concentrations of 10^−7 M and 10^−6M; also recorded: weak activation only at 10 ^7M and 10^−6M; also recorded: could be activated to a limited degree by NDP-MSH at concentrations of 10^−7M and 10^−6M; degree of stimulation relative to stimulation at saturation by hACTH(1–24) (gMc2r/gMrap1; NDP-MSH at 10^−6 M vs 10^−9M hACTH(1–24), Fig. 2B): roughly 40%; effect of Mrap2 co-expression on ligand sensitivity (zebrafish Mc4r; activation by NDP-MSH, ref Sebag et al.): enhances ligand sensitivity of the receptor to activation by NDP-MSH; sensitivity to NDP-MSH compared with hACTH(1–24) (gMc3r): higher sensitivity for stimulation by NDP-MSH than by stimulation with hACTH(1–24)
